Myeloid diff MLP: myeloid differentiation induction. ER-HoxA9 myeloid progenitors, lysozyme-GFP differentiation, flow cytometry. calls only at 10 µM. hit rate 1% among 360,000;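 active means normalized GFP-positive differentiation at or above the plate's own cutoff, the solvent-only control mean plus 3 SD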;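 further: cells exposed to compound for four days before flow analysis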
HNF4A DNA FP: change in binding of human HNF4 alpha to DNA. AID 1224865. P41235. HNF4a-FITC DNA binding, fluorescence polarization, 1 h. hit rate 0.3% among 360,000. activity change, % at 10 µM; in the data active means activity change above about 30%, passing the limit was not always enough
CSN inh: inhibitors of human CSN-mediated cullin deneddylation. Q92905. Purified CSN, SCF-Nedd8-OG deneddylation, fluorescence polarization. inhibition, % at 12.5 µM. hit rate 0.38% among 360,000;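 active means pattern-corrected inhibition above about 35%, with an unprinted fluorescence ratio check between 0.5 and 1.5, limit read from the data, passing the limit was not always enough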;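 further: 0% = enzyme with substrate and 100% = substrate without enzyme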
Target sequence (Q92905 whole entry, looked up, one chain of several): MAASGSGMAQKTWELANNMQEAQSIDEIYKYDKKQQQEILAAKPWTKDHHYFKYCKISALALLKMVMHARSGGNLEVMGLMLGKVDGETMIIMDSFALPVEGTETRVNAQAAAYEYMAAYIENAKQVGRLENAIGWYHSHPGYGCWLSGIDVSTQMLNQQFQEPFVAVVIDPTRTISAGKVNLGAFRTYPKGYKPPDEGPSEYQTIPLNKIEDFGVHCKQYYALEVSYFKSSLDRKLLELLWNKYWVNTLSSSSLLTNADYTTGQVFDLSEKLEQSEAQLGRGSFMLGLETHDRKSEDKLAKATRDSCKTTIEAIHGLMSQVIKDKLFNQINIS
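test system = HEK293T-derived human Csn5 enzyme | amount = 0.24 nM Csn5 enzyme, final concentration | medium = Tris/NaCl/DTT buffer, pH 7.5 | schedule = 90 min reaction at room temperature | signal = FP | evaluation = inhibition of Csn5 cleavage, % | compound dosing = single dose of 12.5 µM compound with 0.25% DMSO | probe or stimulus = 10 nM SCFSkp2-Nedd8OG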
Granule exo inh: blocks lytic granule exocytosis; TALL-104 LAMP-1 surface exposure, flow cytometry; cells stimulated with thapsigargin and PMA; inhibition, % at 10 µM; hit rate 0.66% among 360,000; AID 651702;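 active means inhibition above about 55%, limit read from the data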
* = called active by the depositor; i = inactive; . = no result given; + = active, no number; ! = not active in a repeat. This is a sample that favours compounds with a hit; in the whole collection about 2.2% have one here.

SMILES	Myeloid diff MLP	HNF4A DNA FP	CSN inh	Granule exo inh
COc1ccc2c(-c3ccc(OCCN4CCCCC4)cc3)c(-c3ccccc3OC)sc2c1	i	-1	-6	66*
Cc1c(N(C)C(=O)COc2ccc3ccccc3c2)c(=O)n(-c2ccccc2)n1C	i	-1	0	3
O=C(N/N=C/c1ccncc1)c1ccc(NC(=O)c2cccc(Cl)c2)cc1	i	31	78*	1
O=C(COc1cccc2cccnc12)NCC(F)(F)F	i	-1	1	6
Cc1ccc(C2(c3ccccc3)NC(=O)N(CC(=O)NCc3ccco3)C2=O)cc1C (centres undefined)	i	2	0	-1
O=C(CSc1ncn[nH]1)NCc1ccc(Cl)cc1	i	3	0	-4
Cc1nnc(N2C(=O)c3cccc4c([N+](=O)[O-])ccc(c34)C2=O)s1	i	-17	0	86*
O=C(O)C1=CC[C@@H](c2ccc(Cl)cc2)N(S(=O)(=O)c2ccc(Cl)cc2)C1	i	1	-2	-2
CN(C)C1=NC[C@H](Cc2ccccc2)N1CC1CCC(C(C)(C)C)CC1 (some centres undefined)	i	0	-3	-9
O=C(CN1C(=O)COc2ccc(Cl)cc21)Nc1ccc2c(c1)OCCO2	+	-5	4	-2
CN1CCc2c(sc(N)c2C(=O)c2ccc(Cl)cc2)C1	i	40*	24	-3
O=C(CNC(=O)[C@@H]1Cc2ccccc2CN1)NCc1ccco1	+	-6	0	-6
Cc1[nH]c2ccc(-c3nnc(SCC(=O)NCc4ccco4)n3Cc3ccccc3)cc2c1C	i	1	0	87*
Cc1c(C(c2cc(O)ccc2Cl)c2c(C)n(C)n(-c3ccccc3)c2=O)c(=O)n(-c2ccccc2)n1C	i	-4	-1	4
Cc1ccn2c(NC3CCCCC3)c(-c3ccc(SC4CCCCC4)cc3)nc2c1	+	54*	19	-1
Cc1ccc(CN2CCC(Oc3cccc(C(=O)NCc4cccnc4)c3)CC2)o1	+	2	2	2
COc1cccc(/C=N/NC(=O)C(=O)Nc2ccccc2OC(F)(F)C(F)F)c1O	+	3	-6	-3
O=C(c1cccs1)N1CCC(Cc2ccccc2)CC1	i	-9	-1	5
CC(=O)c1cc(C(=O)N2CCc3c([nH]c4ccccc34)C2C2CCCCC2)[nH]n1 (centres undefined)	+	5	-1	4
O=C1c2[nH]nc(-c3ccccc3O)c2C(c2ccccc2)N1Cc1ccco1 (centres undefined)	+	0	-1	-1
COC(=O)c1ccc2c(=O)n(Cc3ccc(C(=O)NCCCN4CCC(C)CC4)cc3)c(=S)[nH]c2c1	.	8	3	1
CC1(C)S[C@@H]2[C@H](NC(=O)[C@H](N)c3ccccc3)C(=O)N2[C@H]1C(=O)O	+!	-4	11	-4
CN1CCN(C(=O)C2=C[C@H](c3coc4ccccc4c3=O)C[C@H](OCCCCO)O2)CC1	i	1	2	-1
CC(C)(C)NC(=O)Cn1c(SCC(=O)N2CCCCCC2)nc2ccccc21	i	32*	-4	1
CC(C)OCCCNc1ccc(N2C(=O)CCCC2=O)cc1[N+](=O)[O-]	i	-1	-2	-6
SMILES	Myeloid diff MLP	HNF4A DNA FP	CSN inh	Granule exo inh
COc1ccc(N(CC(C)C)S(=O)(=O)c2nnc(NC(=O)CC(C)C)s2)cc1	i	4	1	-10
COc1ccc(N2CC(C(=O)Nc3nnc(SCC(=O)NCc4ccco4)s3)CC2=O)cc1 (centres undefined)	+	-9	3	-6
CCn1c2ccccc2c2cc(N=C3SC(CC(=O)Nc4ccccc4OC)C(=O)N3CCOC)ccc21 (centres undefined)	i	-6	0	-6
COc1cccc(C(=O)NN2c3ccccc3CCc3ccccc32)c1	+	0	-3	-1
Cc1ccc(/C=N/N2C(=O)c3ccccc3NC2c2ccc(C)cc2)cc1 (centres undefined)	+	0	-1	2
O=c1[nH]c(=S)c2c(n1-c1ccccc1)CCC2	i	-1	-4	1
Cc1ccc(SCc2c(C(=O)N/N=C/c3ccccc3)nnn2-c2nonc2N)cc1	i	-3	-1	85*
CC(C)c1ccc2[nH]c3nc(SCC(=O)NC4CC4)nnc3c2c1	+	6	2	-1
CCS(=O)(=O)Nc1cccc(C2=NN(S(C)(=O)=O)C(c3cccs3)C2)c1 (centres undefined)	i	6	8	-1
Cc1nn(CC(=O)NC2CCS(=O)(=O)C2)c(C)c1[N+](=O)[O-] (centres undefined)	i	5	-2	3
CC(OC(=O)Cn1cnc2ccccc2c1=O)C(=O)NCc1ccccc1 (centres undefined)	i	-1	19	-5
CCCCCn1c(NC(=O)c2ccco2)c(S(=O)(=O)c2ccc(C)cc2)c2nc3ccccc3nc21	+	3	8	14
Cc1ccc(-c2cc(C(F)(F)F)nc(SCC(=O)c3cccc([N+](=O)[O-])c3)n2)cc1	i	-1	-1	-2
Cc1nnc(NC(=O)c2sc3nc(-c4cccs4)cc(C(F)(F)F)c3c2N)s1	+	68	106*	5
CCN1/C(=C/c2cc[n+](C)cc2)C=Cc2cc(C)ccc21	+	27	4	-4
CCC(C)N1C(=O)/C(=C/c2c(NCCCOC(C)C)nc3c(C)cccn3c2=O)SC1=S (centres undefined)	+	2	-78	-5
COc1nc(-c2ccccc2)cc(-c2ccc3c(c2)OCO3)c1C#N	+	-1	0	10
COc1cccc(-c2sc3cc(OC)c(OC)cc3c2-c2ccc(OCCN3CCCCC3)cc2)c1	i	-2	-4	62*
CCOC(=O)C(=Cc1ccc(-c2ccsc2C(=O)OC)o1)C(=O)OCC	i	5	118*	0
O=C(Nc1ccc(CN2CCOCC2)cc1)c1ccc(-c2cccc(Cl)c2)o1	i	2	4	1
COc1ccc(Cc2nnc(Nc3ccccc3)s2)cc1Br	+	-3	7	-11
Cc1ccc(-c2cn3nc(-c4ccccc4)c(-c4ccccc4)nc3n2)cc1	+	-39	9	50
CCOc1cc([N+](=O)[O-])cc2c1C(=O)Nc1ccccc1O2	i	14	43*	-3
Cc1nc(Sc2ccccc2)c(C#N)c(C)c1[N+](=O)[O-]	i	-8	1	-14
CCC(C)(C)NC(=O)C1CCCN(S(=O)(=O)c2ccc3c(c2)CC(C)N3C(=O)C2CC2)C1 (centres undefined)	i	2	-5	0
SMILES	Myeloid diff MLP	HNF4A DNA FP	CSN inh	Granule exo inh
CNC(=S)NNC(=O)CNc1ccc(C)c(Cl)c1	i	53*	-3	-1
Cc1cccc(C)c1-n1c(C)nn(CCOc2ccccc2)c1=O	+	3	-3	8
CCN(CC)c1nc2ccccc2n(Cc2cccc(OC)c2)c1=O	i	4	0	5
Cc1ccc(N(CC(O)CN2C(=O)NC(C)(C)C2=O)S(=O)(=O)c2ccc([N+](=O)[O-])cc2)cc1 (centres undefined)	i	-1	-3	2
COc1ccc(-c2cc3ccccc3n2CC(O)CN2CCCCC2)cc1 (centres undefined)	i	1	3	6
Cc1cc(NC(=O)C(C)SCC(=O)Nc2cc(C(F)(F)F)ccc2N2CCOCC2)no1 (centres undefined)	i	1	0	1
O=C(NC1CCCC(C(F)(F)F)C1)c1ccc([N+](=O)[O-])o1 (centres undefined)	+	-4	0	15
Cc1sc2nc(SCC(=O)NCc3ccco3)n(Cc3ccccc3)c(=O)c2c1C	i	2	1	1
CCn1c(=O)c2cc(C(=O)NC(C)C)sc2c2ccccc21	i	4	1	2

Assay outcomes deposited in PubChem BioAssay by several laboratories.
